Values joined by “and” are separate entries in the source; they are usually repeats but may differ in a detail not shown here. Equal values may be shown once.
Tests used:
[1] = system: P. falciparum 3D7 parasites; test: P. falciparum 3D7 asexual-stage parasite LDH viability assay; format: cell-based, Plasmodium falciparum; details: for EC50: Plasmodium falciparum, 3D7, 72 h, read-out: Control compound activity against 3D7 parasites, EC50, 3D7, LDH assay, 72 h, value (SD)
[2] = system: P. berghei EEFs; test: Exoerythrocytic stage assay; format: cell-based; details: Plasmodium berghei, 48 h, read-out: Pb liver stage EEFs EC50 (SD)
[3] = system: HepG2; test: HepG2 host cell viability in the liver stage panel; format: cell-based; details: Homo sapiens, HepG2, 48 h, read-out: HepG2 EC50 (liver stage)
[4] = system: Pf Dd2 strain with an I22L mutation in the Qi site cyt b; test: 3H-hypoxanthine 72 h assay, Dd2 cyt b; format: cell-based, Plasmodium falciparum
Method in brief: (§1)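 Asexual blood-stage parasites in hypoxanthine-free RPMI 1640 with HEPES, NaHCO3, neomycin (100 μg/mL) and Albumax II (5 g/L). Infected blood (0.3% parasitemia, 2.5% hematocrit) was exposed to a 10-point serial dilution at 37 °C under 93% N2/4% CO2/3% O2. After 48 h, [3H]-hypoxanthine (0.5 μCi/well) was added for 24 h more. Scintillation cpm were normalised to untreated controls, and logit regression gave values as means of two experiments.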

[5] = system: P. berghei ANKA parasites expressing GFP; test: Peter's 4 day P. berghei mouse model; format: in vivo; details: for % parasitemia: average for four mice on day 4; for % reduction in parasitemia: versus the vehicle control, four mice, day 4
Method in brief: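 Swiss mice (four per group) were infected IV with 1 × 10^7 P. berghei ANKA GFPcon-infected erythrocytes from donor mice. Dosing was oral once daily for 4 days, starting 2 h post-infection: test compound at 20 mg/kg in 20% DMSO/60% propylene glycol/20% water, or chloroquine at 10 mg/kg in water. Day-4 parasitemia was measured as GFP+ cells per 100,000 events and by Giemsa smears, with reduction calculated against vehicle.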

[6] = system: Pf Dd2 parental line; test: 3H-hypoxanthine 72 h assay, Dd2 parental line; format: cell-based; details: Plasmodium falciparum, DD2, read-out: Pf Dd2 EC50, Dd2 parental line, 3H-hypoxanthine 72 h; average of two experiments
[7] = Kinetic aqueous solubility; format: physicochemical; details: kinetic in PBS
Method in brief: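 Miniaturised shake flask: test compound (200 μM) in PBS pH 7.4 was shaken at 600 rpm, 25 °C for 2 h, filtered, and the filtrate half-diluted in acetonitrile. Run in duplicate.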

[8] = Hepatocyte stability, rat; format: in vitro ADME; details: pooled rat hepatocytes
Method in brief: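 Test compound (1 μM) in Krebs–Henseleit buffer was incubated with pooled rat hepatocytes (1 × 10^6 cells/mL) at 37 °C, 5% CO2, with samples from 0 to 90 min. Reactions were quenched with ice-cold acetonitrile and centrifuged, and supernatants were analysed by LC–MS/MS. Half-life and CLint were derived from parent remaining. Run in duplicate.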

[9] = system: K1; test: 3H-hypoxanthine 72 h assay, K1; format: cell-based; details: Plasmodium falciparum, K1, read-out: Pf multidrug-resistant strain EC50 K1
[10] = system: NF54; test: 3H-hypoxanthine 72 h assay, NF54; format: cell-based; details: Plasmodium falciparum, NF54, read-out: Pf multidrug-resistant strain EC50 NF54
[11] = LogD at pH 7.4; format: physicochemical; details: 1-octanol/phosphate-buffered saline (1:1, v/v)
[12] = system: RF12; test: 3H-hypoxanthine 72 h assay, RF12; format: cell-based; details: Plasmodium falciparum, read-out: Pf multidrug-resistant strain EC50 RF12
[13] = system: 7G8; test: 3H-hypoxanthine 72 h assay, 7G8; format: cell-based; details: Plasmodium falciparum, 7G8, read-out: Pf multidrug-resistant strain EC50 7G8
[14] = system: drug-resistant P. falciparum strains; test: Profiling against a selection of multidrug-resistant parasites; format: cell-based, Plasmodium falciparum
Method in brief: as §1

[15] = system: Pf Dd2 expressing ScDHODH; test: ScDHODH asexual-stage assay; format: cell-based; details: Plasmodium falciparum, DD2, 72 h, read-out: Dd2 ScDHODH EC50
Method in brief: (§2)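 Parasites were sorbitol-synchronised one cycle before setup. Ring stages at 0.5% parasitemia and 2% hematocrit were plated onto twofold compound dilutions and incubated at 37 °C for 72 h. Cells were fixed in 0.25% glutaraldehyde (RT, 30 min), stained with 2.5× SYBR Green (37 °C, 30 min) and counted by flow cytometry. EC50 is the average of three independent experiments.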

[16] = system: Pf SB1-A6 strain with a CNV (∼2-fold) and a C276F mutation in DHODH; test: SB1-A6 asexual-stage assay; format: cell-based; details: Plasmodium falciparum, 72 h, read-out: SB1-A6 EC50
Method in brief: as §2

[17] = system: mitochondrial electron transport chain of P. falciparum 3D7 asexual parasites; test: ETC biosensor / oxygen consumption rate; format: cell-based, Plasmodium falciparum; details: for effect on malate-dependent oxygen consumption rate (OCR): compounds at 5 μM, malate as the energy source
Method in brief: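 Magnet-purified trophozoite-infected RBCs were saponin-released (0.05%, 37 °C, 3 min) and washed. Parasites were suspended in MAS buffer with 25 mM malate and 0.002% digitonin and seeded at 5 × 10^6 per Cell-Tak-coated well (800g, 10 min). Seahorse XFe96 OCR was read at baseline, after test compound (5 μM final), after TMPD (0.2 mM) with ascorbate (2 mM), then after NaN3 (10 mM). Each cycle was 20 s mix, 1 min wait, 2.5 min measure.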

[18] = Plasma bioanalysis in the P. berghei mouse model; format: in vivo; details: 20 mg/kg oral
Method in brief: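 Blood was sampled from P. berghei-infected mice at 2, 6 and 22 h after the first oral 20 mg/kg dose. Plasma compound concentrations were quantified by LCMS.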

[19] = system: P. falciparum NF54 female gametes; test: Dual gamete formation assay; format: cell-based; details: Plasmodium falciparum, NF54, read-out: female gamete EC50
Method in brief: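 Stage V NF54 gametocyte cultures with >0.2% exflagellation were diluted to 12.5 million cells/mL in gametocyte medium containing 10% human serum and no Albumax. They were dispensed warm (625,000 cells/well) onto the test compound. After ookinete medium was added, plates went to 4 °C for 4 min and then 28 °C for 5 min, followed by 24 h at 28 °C in the dark. Female gametes (Pfs25) were scored from one fluorescence image per well.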

[20] = Liver microsome stability, mouse; format: in vitro ADME; details: pooled mouse liver microsomes
Method in brief: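 Test compound (1 μM, phosphate buffer) was incubated with pooled mouse liver microsomes (0.5 mg/mL) at 37 °C, with and without an NADPH regeneration system, sampling at 0, 5, 20, 30, 45 and 60 min. Run in duplicate.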

[21] = 3D7 parasite EC50 compared to 17

C[C@H]1[C@H](OC(=O)CCC(=O)O)O[C@@H]2O[C@@]3(C)CC[C@H]4[C@H](C)CC[C@@H]1[C@@]24OO3 [artesunate, reference compound]
EC50 [1]: 8 nM

CCn1cc(C(N)=O)c(=O)c2cc(F)c(N3CCC(C)CC3)cc21 [Compound 22, 1-Ethyl-6-fluoro-7-(4-methyl-1-piperidyl)-4-oxo-quinoline-3-carboxamide]
EC50 [2]: 24 nM | EC50 [3]: > 50000 nM | fold less active/potent than 17 [1, 21]: approximately 20 fold | difference in sensitivity between the ELQ-300 resistant Dd2 strain and the Dd2 parental strain [4]: no difference in sensitivity

CCN(CC)CCCC(C)Nc1ccnc2cc(Cl)ccc12 (stereo not drawn) [CQ, chloroquine, reference compound]
EC50 [1]: 35 nM | % parasitemia ([5]; 10 mg/kg): 0.02% | % reduction in parasitemia ([5]; 10 mg/kg): 99.8%

CCn1cc(-c2nc(C)no2)c(=O)c2cc(F)c(N3CCC(CN4CCOCC4)CC3)cc21 [Compound 42, 1-Ethyl-6-fluoro-3-(3-methyl-1,2,4-oxadiazol-5-yl)-7-[4-(morpholinomethyl)-1-piperidyl]quinolin-4-one]
fold less active than the benzyl analog 41 ([1]; 3D7 parasite EC50 compared to 41): 30 fold

CS(=O)(=O)c1ccc(-c2cnc(N)c(-c3ccc(C(F)(F)F)nc3)c2)cc1 [MMV048]
EC50 [6]: 16 nM

CCOC(=O)c1cn(CC)c2cc(N3CCC(Cc4ccccc4)CC3)c(F)cc2c1=O [Compound 43, Ethyl 7-(4-Benzyl-1-piperidyl)-1-ethyl-6-fluoro-4-oxo-quinoline-3-carboxylate]
aqueous solubility pH 7.4 [7]: 10.4 μM | hepatocyte CLint at 1 μM [8]: > 92.4 µL/min/1e6 cells | EC50 [9]: 14 nM | EC50 [10]: 17 nM | logD at 2 h [11]: 4.6 | difference in sensitivity between the ELQ-300 resistant Dd2 strain and the Dd2 parental strain [4]: no difference in sensitivity | EC50 [12]: 5 nM | EC50 [13]: 12 nM | potency against each drug-resistant strain compared to the Dd2 and NF54 wild-type parasites [14]: equipotent | EC50 [6]: 15 nM

CCn1cc(-c2nc(C)no2)c(=O)c2cc(F)c(N3CCCC(C)C3)cc21 (stereo not drawn) [Compound 34, 1-Ethyl-6-fluoro-3-(3-methyl-1,2,4-oxadiazol-5-yl)-7-(3-methyl-1-piperidyl)quinolin-4-one]
fold less active/potent than 17 [1, 21]: 5 fold

CCCC1CCN(c2cc3c(cc2F)c(=O)c(-c2nc(C)no2)cn3CC)CC1 [Compound 38, 1-Ethyl-6-fluoro-3-(3-methyl-1,2,4-oxadiazol-5-yl)-7-(4-propyl-1-piperidyl)quinolin-4-one]
fold more potent than 17 [1, 21]: 2 fold

O=C1C(O)=C([C@H]2CC[C@H](c3ccc(Cl)cc3)CC2)C(=O)c2ccccc21 [ATQ, atovaquone, reference compound]
EC50 [15]: > 10000 nM | EC50 [16]: > 10000 nM | EC50 [6]: 1 nM

O=C(NCCN1CCCC1)c1cc(-c2ccc(CN3CCOCC3)cc2)nc2ccc(F)cc12 [DDD107498]
EC50 [6]: 0.4 nM

CCn1cc(-c2nc(C)no2)c(=O)c2cc(F)c(N3CCC(C(C)C)CC3)cc21 [Compound 39, 1-Ethyl-6-fluoro-7-(4-isopropyl-1-piperidyl)-3-(3-methyl-1,2,4-oxadiazol-5-yl)quinolin-4-one]
fold less active/potent than 17 [1, 21]: 2 fold

CC1(C)c2nc(-c3ccc(F)cc3)c(Nc3ccc(F)cc3)n2CCN1C(=O)CN [KAF156]
EC50 [6]: 8 nM

CCn1cc(-c2nc(C)no2)c(=O)c2cc(F)c(N3CCC(c4ccccc4)CC3)cc21 [Compound 40, 1-Ethyl-6-fluoro-3-(3-methyl-1,2,4-oxadiazol-5-yl)-7-(4-phenyl-1-piperidyl)quinolin-4-one]
fold less active/potent than 17 [1, 21]: 2 fold

Cc1cc(Nc2ccc(S(F)(F)(F)(F)F)cc2)n2nc(C(C)(F)F)nc2n1 [DSM265, reference compound]
EC50 [15]: > 10000 nM | EC50 [16]: > 10000 nM | effect on malate-dependent oxygen consumption rate (OCR) [17]: had no effect | EC50 [6]: 24 nM

CCn1cc(-c2nc(C)no2)c(=O)c2cc(F)c(N3CCN(C(C)=O)CC3)cc21 [Compound 33, 7-(4-Acetylpiperazin-1-yl)-1-ethyl-6-fluoro-3-(3-methyl-1,2,4-oxadiazol-5-yl)quinolin-4-one]
effect on malate-dependent oxygen consumption rate (OCR) [17]: does not affect the OCR

CCNC(=O)c1cn(CC)c2cc(N3CCC(C)CC3)c(F)cc2c1=O [Compound 23, N,1-Diethyl-6-fluoro-7-(4-methyl-1-piperidyl)-4-oxo-quinoline-3-carboxamide]
fold less active/potent than 17 [1, 21]: approximately 20 fold

CCn1cc(-c2nc(C)no2)c(=O)c2cc(F)c(N3CCC(C)CC3)cc21 [Compound 17, 1-Ethyl-6-fluoro-3-(3-methyl-1,2,4-oxadiazol-5-yl)-7-(4-methyl-1-piperidyl)quinolin-4-one]
hepatocyte CLint at 1 μM [8]: 53.8 µL/min/1e6 cells | EC50 [2]: < 1 nM | EC50 [3]: > 50000 nM | EC50 [9]: 9 nM | EC50 [10]: 12 nM | in vitro EC99 [1]: 0.030 µM | % parasitemia ([5]; 20 mg/kg p.o. q.d. days 0-3): 8.1% | % reduction in parasitemia ([5]; 20 mg/kg p.o. q.d. days 0-3): 56% and 56.2% | logD at 2 h [11]: 2.6 | difference in sensitivity between the ELQ-300 resistant Dd2 strain and the Dd2 parental strain [4]: no difference in sensitivity | absorption [18]: moderate absorption | time for which total plasma concentration exceeds the in vitro EC99 ([18]; after dose 1): approximately 12 h | EC50 [12]: 6 nM | EC50 [19]: > 25000 nM | EC50 [13]: 9 nM | EC50 [15]: 1700 nM | EC50 [16]: 1800 nM | OCR upon addition of TMPD ([17]; after compound (5 μM), TMPD (cytochrome c electron donor) added): rescued | effect on malate-dependent oxygen consumption rate (OCR) [17]: significantly reduce the OCR | microsomal CLint at 1 μM [20]: 16.2 µL/min/mg | potency against each drug-resistant strain compared to the Dd2 and NF54 wild-type parasites [14]: equipotent | EC50 [6]: 10 nM

From paper PMC10012268 (ACS Infectious Diseases, 2023)
